# This is a sample that favours compounds with a hit; in the whole collection about 2.3% have one here.
# TRPC4 agonist: opens the mouse TRPC4 cation channel; Q9QUQ5; HEK293 TRPC4beta/mu-opioid, Fluo4 calcium fluorescence; active compounds read high; B-score at 10 µM; actives 0.49% (n = 310,000);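 active = B-score above 5 SD of library B-scores, and initial fluorescence ratio not above library mean plus 5 SD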;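 also: positive B-score marks a calcium rise read as TRPC4 activation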
#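 Incubation: 45 min room-temperature Fluo4 loading, 110 s read / System: HEK293 cells stably co-expressing mouse TRPC4beta and mu-opioid receptor / Signal: Fluo4 fluorescence, kinetic / Control set: buffer (low) and maximal DAMGO (high) / Measure: integrated baseline-normalised fluorescence ratio, converted to per-well B score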
# DNA FID counter: fluorescent intercalator displacement, NS3 helicase counter-screen. DNA fluorescent intercalator displacement, fluorescence. inhibition, % at 7.9 µM. actives 0.17% (n = 290,000). AID 1845; in the data active = inhibition above about 37%;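 also: 0% = vehicle and 100% = reference compound; higher means more ethidium bromide displaced from hairpin DNA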
# TRPC4 block: blocks the mouse TRPC4 cation channel | Q9QUQ5 | HEK293 TRPC4beta/mu-opioid, DAMGO-evoked Fluo4 calcium flux; active compounds read low | B-score at 10 µM | actives 0.39% (n = 300,000);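 active = B-score over 3 SD under the library average, no early fluorescence shift, positive overall ratio signal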
#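 Test system – stable TRPC4beta/mu-opioid receptor HEK293 cells · Probe or stimulus – DAMGO, a submaximal dose followed by a maximal one · Dosing – one concentration per compound · Signal – Fluo4 calcium fluorescence by kinetic imaging, 5 s 1 Hz baseline · Evaluation – per-well B score of integrated baseline-normalized Fluo4 ratio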
# TRPC6 inhibitor: blocks the mouse TRPC6 cation channel. Q61143. B-score at 10 µM. actives 1.1% (n = 310,000). HEK293-TRPC6, membrane potential dye, ACh-evoked depolarization; active compounds read low;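 active = B-score under library mean minus 3 SD, initial fluorescence not abnormally high, positive integrated signal ratio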;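 also: B-score derived from integrated fluorescence ratio over the kinetic read; more negative B-score means stronger inhibition of depolarization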
# TRPC4 potent: TRPC4 (mouse) allosteric potentiation. HEK293 TRPC4beta/mu-opioid, DAMGO EC20, Fluo-4 Ca2+ flux; active compounds read high. B-score at 10 µM. Q9QUQ5. actives 0.42% (n = 310,000);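 active = B-score of calcium response area above 5 SD of library B-scores, with initial fluorescence ratio within 5 SD of library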;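 also: B-score of integrated fluorescence ratio over time as area under calcium response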
# TRPC6 activator: activators of mouse TRPC6 channel. B-score at 10 µM. actives 0.13% (n = 310,000). HEK293-TRPC6 membrane potential dye fluorescence; active compounds read high. AID 2550. Q61143;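 active = B-score of the integrated fluorescence ratio above library mean plus 3 SD, and starting fluorescence ratio within library mean plus 5 SD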;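 also: higher score means more depolarization so channel activation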
# Starred values were filed as active, the others as inactive; i = inactive; . = no result given.
SMILES,TRPC4 agonist,DNA FID counter,TRPC4 block,TRPC6 inhibitor,TRPC4 potent,TRPC6 activator
C#CCOCCOCCOCCNc1nc(N2CCN(C(=O)[C@H](Cc3ccc(O)cc3)n3cc([C@@H](N)CC(C)C)nn3)CC2)nc(N2CCN(C(=O)[C@H](Cc3ccc(O)cc3)n3cc([C@@H](N)CC(C)C)nn3)CC2)n1,i,56.8*,i,i,i,i
CC(C)(C)c1ccc2c(c1)N(CC(=O)O)C(=O)CO2,i,-4.2,i,i,i,i
CN(Cc1cccc(Cl)c1Cl)CC(O)COc1ccccc1 (configuration not stated),i,5.9,i,i,i,i
CCNS(=O)(=O)c1ccc(NC(=O)Nc2ccc3c(c2)OCO3)cc1,61*,-4.8,i,i,i,i
CCC(C)(C)n1nnnc1C(c1ccc2ncccc2c1)N1CCN(c2ccc(O)cc2)CC1 (configuration not stated),i,-26.9,i,i,i,i
Cc1ccccc1NC(=O)CN1CCN(C)CC1,i,3.0,i,i,i,i
S=C(NCCc1cnc[nH]1)NC1CCCC1,98*,3.6,i,i,i,i
COc1ccc(C)cc1NC(=O)CNc1ccccc1CN(C)C1CCCCC1,i,5.9,i,i,i,i
CCOc1ccc(C(=O)CCN2CCCCCC2)cc1,i,-3.2,i,i,i,i
O=C(CN1CCCCC1)Nc1ccccc1Oc1ccccc1,i,-0.8,-5*,i,i,i
Cc1cc(C)n(-c2cc(Cl)cc(Cl)c2)c(=O)c1C#N,i,-4.0,i,i,i,i
NC(=O)c1nsc(C(=O)N(Cc2ccco2)C(C(=O)NC2CCCC2)c2ccc(O)cc2)c1N (configuration not stated),i,-19.4,-5*,i,i,i
O=C(c1c[nH]c2ccccc12)N1CCN(Cc2ccccc2)CC1,i,-13.4,i,i,i,i
CCOc1ccc(-c2cccc(NS(=O)(=O)c3ccc([N+](=O)[O-])cc3)c2)nn1,i,.,i,i,i,i
O=C(NCc1cccnc1)C1CCCN(Cc2cnn(-c3ccccc3)c2-n2cccc2)C1 (configuration not stated),87*,7.6,i,i,i,i
c1ccc(N2CCN(c3nc(NCc4ccco4)c4ccccc4n3)CC2)cc1,i,40.2*,i,i,i,i
Oc1ccc(-c2[nH]ncc2-c2cnn(-c3ccccc3)c2)c(O)c1,i,-11.8,-5*,i,i,i
C#CCOCCOCCOCCNc1nc(N2CCN(C(=O)[C@H]([C@@H](C)CC)n3cc([C@@H](N)Cc4ccc(O)cc4)nn3)CC2)nc(N2CCN(C(=O)[C@H](CCCCN)n3cc([C@@H](N)CC(C)C)nn3)CC2)n1,i,44.8*,i,i,i,i
O=C(O)c1ccccc1NS(=O)(=O)c1cccc2nsnc12,i,-9.0,i,i,i,i
CC(C)Cc1nnc(NC(=O)c2ccc3c(c2)NC(=O)C(C)S3)s1 (configuration not stated),i,.,i,i,i,i
COc1ccc(C(CNC(=O)c2oc3ccc(Cl)cc3c2C)N2CCCCC2)cc1 (configuration not stated),i,31.2,-5*,i,i,i
CCOc1ccccc1Nc1nnc(SCc2nnc(-c3cc(OC)c(OC)c(OC)c3)o2)s1,i,-30.4,i,i,21*,i
O=c1c2ccccc2[nH]c(=S)n1Cc1cccnc1,45*,2.4,-6*,i,i,i
CCCN(CCC)CCSc1nc(O)c(C(C)C)c(=O)[nH]1,i,2.3,i,i,12*,i
CC(C)COc1ccc(-c2nn(-c3ccccc3)cc2CO)cc1,i,-15.9,i,i,10*,i
SMILES,TRPC4 agonist,DNA FID counter,TRPC4 block,TRPC6 inhibitor,TRPC4 potent,TRPC6 activator
Cc1ccc(NC(=O)c2cc(S(=O)(=O)N3CCOCC3)cn2C)cc1F,i,-21.2,i,i,i,i
O=C(NCc1ccccn1)C1CCCN(Cc2cnn(-c3ccccc3)c2-n2cccc2)C1 (configuration not stated),53*,-0.3,.,i,i,i
CCOc1cccc(OCCCCn2ccnc2)c1,43*,11.2,i,i,i,i
CC(=O)C1=C(S(=O)(=O)c2ccc(C)cc2)CS(=O)(=O)C1,i,0.6,-7*,i,i,i
CCCN1CCN(C(=O)Cn2cnc3ccc(S(=O)(=O)N4CCC(C)CC4)cc3c2=O)CC1,i,1.8,i,i,i,i
N=C(N)SCc1ccccn1,i,-6.0,i,i,38*,i
Cn1c(=O)c2cc(S(=O)(=O)Nc3cccc(F)c3)ccc2n(C)c1=O,i,0.4,i,i,i,i
Cc1cc(OCCOc2cccc3cccnc23)cc(C)c1Cl,i,-13.7,i,i,i,i
N#Cc1cccc(NC(=O)Cn2cnc(S(=O)(=O)N3CCOCC3)c2)c1,i,-1.9,i,i,i,i
CCOC(=O)C1CCN(Cc2nc3ccc([N+](=O)[O-])cc3c(=O)n2-c2ccc(OC)cc2OC)CC1,59*,-1.4,i,i,i,i
COc1ccc(-n2cc(CNCc3cccnc3)c(-c3cccc(F)c3)n2)cc1,94*,5.0,i,i,i,i
Cc1cc(OCC(=O)OCC(=O)N(C)c2c(N)n(Cc3ccccc3)c(=O)[nH]c2=O)ccc1Cl,i,.,i,i,i,i
CC(NC(=O)c1ccc2ccccc2n1)c1ccccc1 (configuration not stated),i,-21.3,i,i,i,i
c1coc(CNc2nc(N3CCCCC3)nc3ccccc23)c1,i,8.0,i,i,i,i
Cc1ccccc1-c1nc(CN2CCC(C(=O)NCc3cccs3)CC2)c(C)o1,i,14.2,-6*,i,i,i
Cc1oc2c(c1C(=O)O)C(=O)c1ccccc1C2=O,i,-2.6,i,i,i,i
O=C(NCCS(=O)(=O)N1CCN(Cc2ccccc2)CC1)c1ccc(F)cc1,i,.,i,i,i,i
CC1CN(/C=C/C=O)C(C)CC1OC(=O)c1ccccc1 (configuration not stated),i,-15.6,i,i,i,i
CC(C)(Cc1cc(CC(C)(C)C(=O)O)cc(C(C)(C)C)c1)C(=O)O,i,-25.2,i,i,i,i

# High-throughput results as filed in PubChem.
